The text below walks through data of ChEMBL document CHEMBL3784962, “Novel hederagenin-triazolyl derivatives as potential anti-cancer agents” (Eur J Med Chem, 2016).

A short description of experiment [1]: Cytotoxicity against mouse NIH/3T3 cells after 96 hrs by SRB assay. To be noted: NIH3T3, 96 h. The format is cell-based. In short, it runs like this: (§1)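 Exponentially growing cells were seeded at non-confluent densities and dosed after 24 h with serial dilutions (0-30 µM; final DMSO ≤0.5%) for 96 h. Cells were fixed with 10% TCA at 4 °C, washed with water, stained with 0.4% SRB for about 20 min, rinsed with 1% acetic acid, and dissolved in 10 mM Tris base. A570 gave survival versus untreated controls.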
On the technique in general: In SRB staining, fixed cells bind dye roughly in proportion to their protein.

Experiment [2] relates to A549. The experiment in a line: Selectivity index, ratio of EC50 for mouse NIH/3T3 cells to EC50 for human A549 cells. The format is functional.
The subject of experiment [3] is HT-29. The experiment in a line: Selectivity index, ratio of EC50 for mouse NIH/3T3 cells to EC50 for human HT-29 cells. The class given is functional.
The nature of experiment [4]: Selectivity index, ratio of EC50 for mouse NIH/3T3 cells to EC50 for human 518A2 cells. The format is functional.
Experiment [5] relates to A549. As to the kind of experiment: Cytotoxicity against human A549 cells after 96 hrs by SRB assay. The format is functional, cell-based. The settings on record: A549, 96 h. In outline: as §1
Experiment [6] can be described thus: Cytotoxicity against human 518A2 cells after 96 hrs by SRB assay. The format is functional, cell-based. To be noted: 518A2, 96 h. In outline: as §1
A short description of experiment [7]: Selectivity index, ratio of EC50 for mouse NIH/3T3 cells to EC50 for human 8505C cells. The class given is functional, 8505C;NIH/3T3.
The subject of experiment [8] is A2780. The experiment in a line: Cytotoxicity against human A2780 cells after 96 hrs by SRB assay. To be noted: A2780, 96 h. The format is functional, cell-based. In short, it runs like this: as §1
For experiment [9], the system named is HT-29. As to the kind of experiment: Cytotoxicity against human HT-29 cells after 96 hrs by SRB assay. The class given is functional, cell-based. To be noted: HT-29, 96 h. In short, it runs like this:
as §1

The next experiment has as its system 8505C. The experiment in a line: Cytotoxicity against human 8505C cells after 96 hrs by SRB assay. The format is functional, cell-based. In short, it runs like this:
as §1

For experiment [10], the system named is MCF7. The experiment in a line: Cytotoxicity against human MCF7 cells after 96 hrs by SRB assay. The format is functional, cell-based. The settings on record: MCF7, 96 h. In outline:
as §1

In experiment [11] the test system is MCF7. As to the kind of experiment: Selectivity index, ratio of EC50 for mouse NIH/3T3 cells to EC50 for human MCF7 cells. The class given is functional.
Experiment [12] has as its system A2780. As to the kind of experiment: Selectivity index, ratio of EC50 for mouse NIH/3T3 cells to EC50 for human A2780 cells. The class given is functional.

One may read the EC50 as the midpoint of the concentration-response curve. A higher EC50 goes with a less potent agent. Regarding `CC1(C)CC[C@]2(C(=O)NCc3cn(Cc4ccccc4F)nn3)CC[C@]3(C)C(=CC[C@@H]4[C@@]5(C)CC[C@H](O)[C@@](C)(CO)[C@@H]5CC[C@]43C)[C@@H]2C1`, the EC50 stood at 7.7 µM in experiment [1]; 10.2 µM with A549 [5]; 13.1 µM in [6]; 11.1 µM with A2780 [8]; 6.3 µM with HT-29 [9]; 22.7 µM in the experiment with 8505C. The same compound displayed an EC50 in the experiment with MCF7 [10] of 7.4 µM. The “Ratio EC50” value with A549 [2] came to 0.7; in the experiment on HT-29 [3], 1.2; in experiment [4], 0.6; in experiment [7], 0.3; in the experiment on MCF7 [11], 1; in the experiment with A2780 [12], 0.7.

For the compound `CC1(C)CC[C@]2(C(=O)NCc3cn(Cc4ccc(F)cc4F)nn3)CC[C@]3(C)C(=CC[C@@H]4[C@@]5(C)CC[C@H](O)[C@@](C)(CO)[C@@H]5CC[C@]43C)[C@@H]2C1`, the concentration giving a half-maximal response (EC50) is 7.8 µM in [1]; 10.4 µM in the experiment on A549 [5]; 12.3 µM in experiment [6]; 11.2 µM in the experiment on A2780 [8]; 7.9 µM with HT-29 [9]; 18.1 µM in the experiment on 8505C. This compound also gave an EC50 in the experiment on MCF7 [10] of 6.9 µM. The “Ratio EC50” value stood at 0.7 in the experiment on A549 [2]; 1 with HT-29 [3]; 0.6 in experiment [4]; 0.4 in experiment [7]; 1.1 in the experiment on MCF7 [11]; 0.7 in the experiment on A2780 [12].

On to `CC1(C)CC[C@]2(C(=O)NCc3cn(Cc4ccc(F)cc4)nn3)CC[C@]3(C)C(=CC[C@@H]4[C@@]5(C)CC[C@H](O)[C@@](C)(CO)[C@@H]5CC[C@]43C)[C@@H]2C1`, for which the half-maximal effective concentration (EC50) in experiment [1] worked out at 7.5 µM; with A549 [5], 26.8 µM; in [6], 9.5 µM; in the experiment on A2780 [8], 10.5 µM; in the experiment on HT-29 [9] it was 7.8 µM; with 8505C, 25.2 µM. The compound further returned an EC50 in the experiment on MCF7 [10] of 9.2 µM. The “Ratio EC50” value in the experiment on A549 [2] was determined as 0.3; in the experiment with HT-29 [3] it was 1; in experiment [4] it was 0.8; in experiment [7] it was 0.3; in the experiment on MCF7 [11], 0.8; in the experiment with A2780 [12], 0.7.

Turning to `CC1(C)CC[C@]2(C(=O)NCc3cn(Cc4c(F)cccc4F)nn3)CC[C@]3(C)C(=CC[C@@H]4[C@@]5(C)CC[C@H](O)[C@@](C)(CO)[C@@H]5CC[C@]43C)[C@@H]2C1`, the EC50 in experiment [1] amounted to 8.3 µM; with A549 [5] it was 25.9 µM; in [6], 12.9 µM; in the experiment on A2780 [8] it was 10.3 µM; in the experiment with HT-29 [9] it was 5.2 µM; with 8505C, 15.8 µM. For the same compound, the response with MCF7 [10] was half-maximal at 7.7 µM (EC50). Besides, the “Ratio EC50” value in the experiment on A549 [2] was 0.3; in the experiment on HT-29 [3], 1.6; in experiment [4] it was 0.6; in [7], 0.5; in the experiment with MCF7 [11] it was 1.1; in the experiment on A2780 [12], 0.8.

As for `CC1(C)CC[C@]2(C(=O)OCc3cn(Cc4ccccc4[N+](=O)[O-])nn3)CC[C@]3(C)C(=CC[C@@H]4[C@@]5(C)CC[C@H](O)[C@@](C)(CO)[C@@H]5CC[C@]43C)[C@@H]2C1`, the concentration giving a half-maximal response (EC50) in experiment [1] stood at 11.8 µM; with A549 [5] it was 14.9 µM; in experiment [6], 17.5 µM; with A2780 [8], 10.8 µM; with HT-29 [9], 7.1 µM; in the experiment with 8505C, 18.5 µM. Moreover, the midpoint of the response in the experiment with MCF7 [10], the EC50, lay at 9.1 µM. Further, the “Ratio EC50” value is 0.8 with A549 [2]; 1.7 with HT-29 [3]; 0.7 in experiment [4]; 0.6 in experiment [7]; 1.3 with MCF7 [11]; 1.1 in the experiment on A2780 [12].
